From ChEMBL document CHEMBL3091306, “Synthesis, docking and pharmacological evaluation of novel homo- and hetero-bis 3-piperazinylpropylindole derivatives at SERT and 5-HT1A receptor” (Bioorg Med Chem, 2013)

Assays:
[1] = biological target: T1, 5-hydroxytryptamine receptor 1A (Homo sapiens, UniProt P08908); test: Displacement of [3H]8-OH-DPAT from human 5-HT1A receptor expressed in HEK293 cells; format: cell-based
T1 sequence (P08908 whole entry): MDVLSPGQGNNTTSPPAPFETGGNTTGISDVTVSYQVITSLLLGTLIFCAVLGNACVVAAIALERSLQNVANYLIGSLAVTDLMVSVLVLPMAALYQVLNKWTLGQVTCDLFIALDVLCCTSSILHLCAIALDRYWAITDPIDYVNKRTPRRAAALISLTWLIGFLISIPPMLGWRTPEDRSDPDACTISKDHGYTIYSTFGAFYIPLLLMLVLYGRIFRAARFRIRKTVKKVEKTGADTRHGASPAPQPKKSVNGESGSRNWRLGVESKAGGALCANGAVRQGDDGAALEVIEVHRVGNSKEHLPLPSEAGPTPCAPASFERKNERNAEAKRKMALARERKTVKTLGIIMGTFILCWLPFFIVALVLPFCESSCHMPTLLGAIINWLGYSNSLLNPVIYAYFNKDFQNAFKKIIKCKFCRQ

[2] = biological target: Sodium-dependent serotonin transporter (Rattus norvegicus, UniProt P31652); test: Displacement of [3H]paroxetine from SERT in rat cortical membranes after 6 mins by liquid scintillation counting; format: cell membranes
Method in brief: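 Rat cortical membranes (0.35 mg original wet weight) incubated with 0.2 nM [3H]paroxetine and test compound at 10^-11–10^-4 M in 50 mM Tris–HCl pH 7.7 with 150 mM NaCl, 5 mM KCl, 1.0 ml, 6 min at 25 °C; stopped by rapid filtration through polyethyleneimine-soaked GF/B filters, ice-cold buffer washes.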

Sodium-dependent serotonin transporter, sequence (P31652 whole entry): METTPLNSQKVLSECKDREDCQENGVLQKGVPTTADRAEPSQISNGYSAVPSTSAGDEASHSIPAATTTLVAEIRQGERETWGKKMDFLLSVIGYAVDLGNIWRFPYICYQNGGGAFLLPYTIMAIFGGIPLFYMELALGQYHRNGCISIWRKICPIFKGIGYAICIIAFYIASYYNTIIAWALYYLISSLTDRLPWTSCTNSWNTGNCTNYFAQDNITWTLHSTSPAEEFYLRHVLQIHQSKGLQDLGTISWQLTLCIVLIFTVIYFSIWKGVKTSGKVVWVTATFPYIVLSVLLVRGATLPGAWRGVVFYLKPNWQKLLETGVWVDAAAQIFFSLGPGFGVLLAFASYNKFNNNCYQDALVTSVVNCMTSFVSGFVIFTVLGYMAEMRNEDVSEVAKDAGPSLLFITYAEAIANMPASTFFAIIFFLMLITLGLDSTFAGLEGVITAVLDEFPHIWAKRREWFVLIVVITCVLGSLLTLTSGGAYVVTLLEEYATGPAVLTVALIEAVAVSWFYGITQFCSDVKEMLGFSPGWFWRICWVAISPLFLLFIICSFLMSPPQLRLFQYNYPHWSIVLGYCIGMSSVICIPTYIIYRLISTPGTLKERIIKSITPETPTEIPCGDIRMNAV

| Structure (SMILES) | IC50 [1] | IC50 [2] |
| --- | --- | --- |
| Fc1ccc2[nH]cc(CCCN3CCN(CCCc4c[nH]c5ccccc45)CC3)c2c1 | 16 nM | 26 nM |
| COc1ccc2[nH]cc(CCCN3CCN(CCCc4c[nH]c5ccccc45)CC3)c2c1 | 4500 nM | 43 nM |
| c1ccc2c(CCCN3CCN(CCCc4c[nH]c5ccccc45)CC3)c[nH]c2c1 | 2700 nM | 37 nM |
| Brc1ccc2[nH]cc(CCCN3CCN(CCCc4c[nH]c5ccc(Br)cc45)CC3)c2c1 | 1200 nM | 87 nM |
| Brc1ccc2[nH]cc(CCCN3CCN(CCCc4c[nH]c5ccccc45)CC3)c2c1 | 15 nM | 137 nM |

Continued, values first:

| IC50 [1] | IC50 [2] | Structure (SMILES) |
| --- | --- | --- |
| 7200 nM | 14 nM | COc1ccc2[nH]cc(CCCN3CCN(CCCc4c[nH]c5ccc(F)cc45)CC3)c2c1 |
| 4900 nM | 61 nM | Fc1ccc2[nH]cc(CCCN3CCN(CCCc4c[nH]c5ccc(Br)cc45)CC3)c2c1 |
| 128 nM | 39 nM | COc1ccc2[nH]cc(CCCN3CCN(CCCc4c[nH]c5ccc(Br)cc45)CC3)c2c1 |
| 5700 nM | 13 nM | Fc1ccc2[nH]cc(CCCN3CCN(CCCc4c[nH]c5ccc(F)cc45)CC3)c2c1 |
| 599 nM | 98 nM | COc1ccc2[nH]cc(CCCN3CCN(CCCc4c[nH]c5ccc(OC)cc45)CC3)c2c1 |
